Source: PubChem BioAssay
A selection: hits, their analogues and other compounds. The true share with any hit is near 0.91%.
Pf gamet viab: late stage P. falciparum gametocyte viability inhibitors, primary screen, ATP luminescence, HTS. hit rate 0.065% among 150,000. P. falciparum stage V gametocytes, 24 h. inhibition, % at 10.9 µM. AID 743093, 2013;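 active = inhibition above the mean plus 3 SD of compounds within the control limits, set per campaign, cut at about 38% in these data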
zVAD death inh: inhibitors of zVAD-triggered necroptosis, primary screen, L929 cells; hit rate 0.38% among 220,000; AID 1377, 2008; L929 zVAD necroptosis rescue, ATP luminescence, 24 h; with zVAD 60 µM; viability rescue, % at 10 µM;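 active = activation, scaled between plate controls, above about 75%, limit read from the data; inactive = activation under that limit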
Arbovirus inh: antivirals against arbovirus infection, primary screen, cell-based, full library, 10K replicate subset; AID 1251, 2008; arbovirus infection cell-based antiviral screen; inhibition, % at 10 µM; hit rate 0.37% among 200,000; in the data active = inhibition above about 30%
Lipid droplet: inhibitors of hepatocyte lipid droplet formation, primary screen, imaging, high-throughput imaging, BODIPY stain | inhibition, % at 6.5 µM | AML12 mouse hepatocytes, oleate lipid droplets | AID 1656, 2009 | hit rate 0.4% among 240,000;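 active = lipid droplet intensity inhibited by at least 50%, with more than 500 cells counted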
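Assay system: AML12 mouse liver cells | Compound dosing: One dose, 6.5 µM compound | Read-out basis: Droplet intensity reduction, % inhibition | Measured by: Fluorescence imaging, 20x objective, two fields per well | Schedule: Overnight treatment with compound plus oleate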
TNF death inh: inhibitors of TNF-alpha triggered necroptosis, primary screen, cell-based, Jurkat FADD-/-, single concentration; Jurkat FADD-/- TNF necroptosis rescue, ATP luminescence, 24 h; 0 = TNF only, 100 = no-TNF cells; activation (protection from cell death), % at 10 µM; hit rate 0.068% among 220,000;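 active = activation, meaning protection from cell death, of at least 50% relative to plate controls; inactive = activation below 50%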;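 also: necroptosis triggered by 40 ng/mL TNF-alpha added together with compound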
A number is an active result; 0 = inactive; - = not tested or not shown.

SMILES	Pf gamet viab	zVAD death inh	Arbovirus inh	Lipid droplet	TNF death inh
C/C(=N\Nc1nc2ccccc2s1)c1cccs1	0	0	0	0	0
Cc1ccc(S(=O)(=O)CCSc2cccc(C(=O)Nc3ccccc3C(=O)O)c2)cc1	0	0	44	0	0
CC1=CC2=NC(=O)/C(=C/c3cccs3)C(=N)N2O1	0	0	-	0	0
O=c1c2ccccc2cnn1-c1nc2ccccc2[nH]1	47	0	0	0	0
COc1ccc(OC)c(CCNC(=O)CC2(CC3=NS(=O)(=O)c4ccccc4N3)CCCC2)c1	-	-	-	0	-
COc1ccccc1OC[C@H](O)CO	-	-	-	0	-
COC(=O)c1ccccc1NC(=O)CN1CCC(NC(=O)c2ccccc2C)CC1	0	0	83	-	0
Cc1cccc(NC(=O)c2ccc(NC(C)c3ccccc3)c([N+](=O)[O-])c2)n1 (configuration not stated)	0	0	0	-	0
Cc1ccc(C)c(N2CCN(C(=O)c3ccc(NC4=NC5CS(=O)(=O)CC5S4)cc3)CC2)c1 (configuration not stated)	-	-	-	0	-
COCCNC(=O)c1cc2sccc2n1C	0	0	0	0	0
Cc1cc(SCC(=O)N/N=C/c2ccc(O)c(O)c2O)c(C)cc1Br	39.1	0	0	0	0
Cc1ccc(NC(=O)/C(=C/C=C/c2ccccc2)NC(=O)c2ccccc2)cc1	0	0	30.4	0	0
C=C1C(=O)O[C@@H]2C[C@@H](C)[C@@H]3C=CC(=O)[C@@]3(C)[C@@H](OC(C)=O)[C@H]12	0	130	-	0	0
COC(C(=O)Nc1ccccc1F)c1ccccc1 (configuration not stated)	0	0	0	0	83.9
CC(=O)NS(=O)(=O)c1ccc(NC(=O)c2cccc3ccccc23)cc1	0	-	-	-	-
Cc1ccc2nc(NC(=O)C3=NN(c4ccccc4)C(=O)CC3)sc2c1	0	0	60	0	0
COc1cccc(NC(=O)c2cccs2)c1	0	0	0	0	0
O=C(CSc1nnnn1-c1ccccc1)Nc1ncc(Cc2cccc(Cl)c2Cl)s1	0	0	0	0	0
CCOC(=O)c1c(-c2cccs2)csc1NC(=O)c1ccncc1	0	0	0	-	0
COC(=O)c1c(SCc2ccc(C#N)cc2)nc(=O)[nH]c1C	-	0	77.8	0	0
C=CCN(C(=O)c1cccc(N2C(=O)C3CC=CC(C)C3C2=O)c1)c1ccccc1 (configuration not stated)	-	0	30	0	0
Cc1cc(C(=O)N2CCc3c([nH]c4ccccc34)C2c2cccc(Cl)c2)nn1C (configuration not stated)	0	0	0	67.2	0
O=C1CN(C(=O)/C=C/c2ccc(Cl)cc2)c2ccccc2N1	0	0	31.0	0	0
O=C1c2ccccc2C(O)N1Cc1cccs1 (configuration not stated)	54.7	0	0	0	0
O=C(N/N=C/c1ccc(O)c(O)c1O)/C(=C/c1ccc([N+](=O)[O-])cc1)NC(=O)c1ccccc1	40.3	0	0	0	0
SMILES	Pf gamet viab	zVAD death inh	Arbovirus inh	Lipid droplet	TNF death inh
CCOc1ccc(CNc2ccc3c(c2)nc(C)n3C)cc1	0	0	43.6	0	0
Cn1c(-c2c(N)n(-c3ccccc3)c3nc4ccccc4nc23)nc2ccccc21	0	0	64.1	0	0
CC(=O)Nc1ccc(-c2csc(NC(=O)c3ccc(C)o3)n2)cc1	-	0	38.5	0	0
O=C(CSc1nc(-c2ccccc2)nc2c1Cc1ccccc1O2)Nc1ccc(C(=O)O)cc1	0	0	68	0	0
CCC(C)(C)NC(=O)C(c1ccc(OC)cc1)N(Cc1ccco1)C(=O)CCC(=O)Nc1cc(C)on1 (configuration not stated)	-	0	0	0	0
Cc1ccc(-n2[nH]c3c4c(ccc3c2=O)C(=O)c2ccccc2C4=O)cc1	61.3	0	0	0	0
O=C(CNC(=O)c1ccc(Br)o1)NC1CCCCC1	-	-	-	0	-
Cc1ccc(C)c(S(=O)(=O)N2CCN(C(C)C(=O)Nc3ccccc3-c3ccccc3)CC2)c1 (configuration not stated)	0	0	32	0	0
O=C(Nc1ccccn1)c1cc(-c2cccc(Cl)c2)nc2ccccc12	0	0	0	-	0
CCOC(=O)N1CCN(C(=O)c2cc(-c3ccc(OCC)cc3)nc3ccccc23)CC1	-	0	0	-	0
COC(=O)c1cn(CCC#N)nc1-c1ccc2ccccc2c1	0	-	-	0	-
Cc1cccc(C(=O)NC(=S)NC(C)c2ccccc2)c1 (configuration not stated)	0	-	-	-	-
COc1cc2c(cc1OC)C(c1ccccc1O)NCC2 (configuration not stated)	0	-	-	0	-
CCC(C)C(=O)Nc1nc2ccc(S(C)(=O)=O)cc2s1 (configuration not stated)	0	0	0	0	0
CCOC(=O)c1oc2ccccc2c1COC(=O)CNC(=O)c1cccc(C)c1	-	-	-	0	-
COC(C(=O)Nc1ccc(Br)cc1F)c1ccccc1 (configuration not stated)	-	0	0	0	90.6
Cc1cccc(-n2c(N)c(-c3nc4ccccc4n3C)c3nc4ccccc4nc32)c1	-	0	0	0	0
CC1(C)Cc2c(sc(NC(=O)C(=O)NCC3CCCO3)c2C(N)=O)CO1 (configuration not stated)	-	-	-	0	-
Cc1cc(NC(=O)C2COc3ccccc3O2)no1 (configuration not stated)	-	0	0	0	90.4
Cc1csc(=O)n1CCC(=O)OCC(=O)N(CC(C)C)c1c(N)n(Cc2ccccc2)c(=O)[nH]c1=O	-	-	-	0	-
Nc1nc(-c2ccccc2)c(-c2ccccc2)s1	0	0	0	-	0
O=c1oc(-c2cccs2)nc2ccc(Br)cc12	-	0	45.8	-	0
CN(C)Cc1c(O)c(Cl)cc2c3c(c(=O)oc12)CCCC3	-	0	32.5	0	0
O=[N+]([O-])c1cccc(/C=N\N=C2c3ccccc3-c3ccccc32)c1O	0	0	40	0	0
COc1cc(NC(=O)CCCC(=O)OCC(F)(F)C(F)F)nc(OC)n1	-	0	106.0	-	0
SMILES	Pf gamet viab	zVAD death inh	Arbovirus inh	Lipid droplet	TNF death inh
N=C1/C(=C/c2cccs2)C(=O)N=C2SN=C(SCc3ccccc3)N12	0	0	34.8	-	0
Cc1ccccc1CSc1nnc(NC(=O)C2COc3ccccc3O2)s1 (configuration not stated)	-	0	48.2	-	0
COc1cccc(N2CC(C(=O)Nc3nnc(SCCC4OCCO4)s3)CC2=O)c1 (configuration not stated)	-	-	-	0	-
COc1cc2c(cc1Cl)C(=O)C(F)(c1ccccc1)C(=O)N2 (configuration not stated)	0	0	-	0	0
COc1ccc(NC(=O)CSc2nc3c(c(=O)n2-c2ccccc2OC)SCC3)cc1	-	0	0	0	0
COc1cccc(CNC(=O)CCN2C(=O)[C@@H]3Cc4ccccc4CN3C2=O)c1	-	-	-	0	-
COc1ccc2nc(NC(=O)C3CCN(S(=O)(=O)c4cccc5nsnc45)CC3)sc2c1	-	77.2	0	-	0
CCC(CC)C(=O)Nc1cccc(C(=O)Nc2nccs2)c1	0	0	0	-	0
Cc1csc(Nc2ccccc2)[n+]1-c1ccccc1	0	0	0	0	56
CCOc1cc(/C=C/C(=O)c2ccc3c(c2)OCCO3)ccc1OCC(=O)N(C)C	-	-	-	0	-
